For 16 compounds, IC50, Jump latency time and ED50 results are on record in ChEMBL document CHEMBL1125423, “Potent and systemically active aminopeptidase N inhibitors designed from active-site investigation” (J Med Chem, 1992).

Assay [1] concerns the target T1, Aminopeptidase N (Sus scrofa, UniProt P15145).
T1 sequence (P15145 whole entry): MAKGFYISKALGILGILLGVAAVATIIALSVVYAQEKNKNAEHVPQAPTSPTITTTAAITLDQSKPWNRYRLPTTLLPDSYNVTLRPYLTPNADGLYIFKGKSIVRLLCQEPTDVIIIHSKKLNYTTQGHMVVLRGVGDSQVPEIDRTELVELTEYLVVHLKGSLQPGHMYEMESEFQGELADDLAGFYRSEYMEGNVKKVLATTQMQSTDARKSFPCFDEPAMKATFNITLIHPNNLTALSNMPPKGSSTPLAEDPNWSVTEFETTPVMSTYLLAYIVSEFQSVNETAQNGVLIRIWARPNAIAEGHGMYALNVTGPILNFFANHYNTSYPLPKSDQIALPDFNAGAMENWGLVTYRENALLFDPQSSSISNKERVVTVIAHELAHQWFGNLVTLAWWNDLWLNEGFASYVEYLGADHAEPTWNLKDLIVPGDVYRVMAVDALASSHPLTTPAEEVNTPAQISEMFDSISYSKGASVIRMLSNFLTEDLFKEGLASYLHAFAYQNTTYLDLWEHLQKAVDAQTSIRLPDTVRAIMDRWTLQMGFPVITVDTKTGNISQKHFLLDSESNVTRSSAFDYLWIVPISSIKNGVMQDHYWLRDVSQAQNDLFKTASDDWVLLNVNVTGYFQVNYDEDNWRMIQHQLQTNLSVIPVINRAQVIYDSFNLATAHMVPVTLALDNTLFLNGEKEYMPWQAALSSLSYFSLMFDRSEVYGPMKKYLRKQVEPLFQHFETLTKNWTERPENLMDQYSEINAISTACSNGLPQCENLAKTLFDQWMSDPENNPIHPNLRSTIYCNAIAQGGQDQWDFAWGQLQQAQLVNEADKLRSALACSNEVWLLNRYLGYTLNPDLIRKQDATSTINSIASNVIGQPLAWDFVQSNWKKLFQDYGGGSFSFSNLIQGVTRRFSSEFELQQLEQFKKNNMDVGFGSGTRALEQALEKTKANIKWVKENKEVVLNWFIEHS
The assay is described as follows: Inhibition of [3H]Leu-enkephalin binding to Aminopeptidase N from hog kidney. The essentials:
(§1)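 Hog kidney APN preincubated 15 min at 25 °C with rising inhibitor concentrations in 50 mM Tris-HCl pH 7.4; thiols supplied as disulfides reduced in situ with 100 equiv DTT. [3H]Tyr1-Leu5-enkephalin added at 10 nM final (Km 50 μM); reaction stopped after 15 min with HCl. Released [3H]Tyr separated on polystyrene beads; IC50 determined.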

Assay [2] has as its system Mus musculus. Nature of the assay: Compound (40 mg/kg) was tested for antinociceptive responses induced in hot plate test in mice after an iv dose of acetorphan 10 mg/kg. The format is functional. The essentials: (§2)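 Male Swiss mice (20–22 g); agents given iv under disulfide form together with acetorphan 10 mg/kg, in ethanol 10%/cremophor EL 10%/water 80% at 0.1 mL per 10 g; vehicle-injected controls. Jump latency read on hot plate at 55 ± 0.5 °C 15 min after injection, cut-off 240 s. % analgesia = (test − control latency)/(cut-off − control latency) × 100; ANOVA then Dunnett's t test.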
On the technique in general: In hot-plate and tail-flick tests a longer latency is read as antinociception.

The subject of assay [3] is Mus musculus. The assay is described as follows: Compound (20 mg/kg) was tested for antinociceptive responses induced in hot plate test in mice after an iv dose of acetorphan 10 mg/kg. The format is functional. The essentials:
as §2

Assay [4] deals with Mus musculus. Nature of the assay: Compound (10 mg/kg) was tested for antinociceptive responses induced in hot plate test in mice after an iv dose of acetorphan 10 mg/kg. It is filed as functional. The essentials: as §2
Assay [5] deals with Mus musculus. Nature of the assay: Compound( 5 mg/kg) was tested for antinociceptive responses induced in hot plate test in mice after an iv dose of acetorphan 10 mg/kg. The format is functional. The essentials: as §2
Assay [6] concerns the target T1, Aminopeptidase N. The assay is described as follows: Compound was tested for inhibitory potency against aminopeptidase N from hog kidney, using [3H]Leu-enkephalin as substrate. The essentials: as §1
For assay [7], the system named is Mus musculus. The assay is described as follows: Compound( 20 mg/kg) was tested for antinociceptive responses induced in hot plate test in mice after an iv dose of acetorphan 10 mg/kg. It is filed as functional. The essentials: (§3)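 Male Swiss mice (20–22 g) given compound as disulfide form iv, coadministered with acetorphan 10 mg/kg, in ethanol (10%)/cremophor EL (10%)/water (80%) vehicle, 0.1 mL per 10 g; controls got vehicle. Hot plate at 55 ± 0.5 °C 15 min later; jump latency recorded, cut-off 240 s. % analgesia = (test − control latency)/(cut-off − control latency) × 100; ANOVA then Dunnett's t test.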

The test system of assay [8] is Mus musculus. Nature of the assay: Compound( 5 mg/kg) was tested for antinociceptive responses induced in hot plate test in mice(% analgesia) after an iv dose of acetorphan 10 mg/kg. The format is functional. The essentials: as §3
The test system of assay [9] is Mus musculus. Nature of the assay: Compound( 10 mg/kg) was tested for antinociceptive responses induced in hot plate test in mice after an iv dose of acetorphan 10 mg/kg. It is filed as functional. A digest of the protocol:
as §3

One may read the IC50 as the concentration needed to halve the response being measured. Compound `CC(C)(C)SCC(N)CS` (centres undefined) had an IC50 at Aminopeptidase N [1] of 40 nM.
Consider `CC(C)CC(N)CS` (centres undefined), for which the Jump latency time was found to be 240 s in the assay on Mus musculus [2] and 225.6 s with Mus musculus [3]. Besides, the IC50 at Aminopeptidase N [1] stood at 22 nM.
Consider `CNC(CS)CC(C)C` (centres undefined), for which the IC50 on Aminopeptidase N [1] is 4000 nM.
For the compound `SCC(Cc1ccccc1)NCc1ccccc1` (centres undefined), the IC50 on Aminopeptidase N [1] is 160000 nM.
As for `C[S+]([O-])CCC(N)CS` (centres undefined), the Jump latency time in the assay with Mus musculus [4] came to 236 s; in the assay on Mus musculus [5] it was 216.9 s; with Mus musculus [3] it was 240 s.
For `CSCCC(N)CS` (centres undefined), the Jump latency time is recorded as 225.4 s in the assay with Mus musculus [4], 200.8 s in the assay on Mus musculus [5] and 240 s with Mus musculus [3].
For the compound `NC(CS)Cc1ccc2ccccc2c1` (centres undefined), the Jump latency time in the assay on Mus musculus [2] was 132.8 s; in the assay on Mus musculus [3], 106.6 s. The IC50 at Aminopeptidase N [1] worked out at 130 nM.
As for `NC(CS)CSCc1ccccc1` (centres undefined), the Jump latency time was 233.6 s in the assay with Mus musculus [2] and 232.2 s in the assay on Mus musculus [3]. On Aminopeptidase N [1], this compound showed an IC50 of 90 nM.
Regarding `NC(CS)COCc1ccccc1` (centres undefined), the Jump latency time is on record as 229.4 s in the assay with Mus musculus [2] and 166.5 s with Mus musculus [3]. This compound yielded an IC50 on Aminopeptidase N [1] of 56 nM.
For the compound `NC(CSCc1ccccc1)Cc1ccccc1` (centres undefined), at Aminopeptidase N [1], the IC50 was determined as 80000 nM.
At Aminopeptidase N [6], `NC(CS)c1ccccc1` (centres undefined) showed an IC50 of 25 nM. This lies in the double-digit nanomolar range.
With `NC(CS)Cc1ccc(O)cc1` (centres undefined), on Aminopeptidase N [6], the IC50 worked out at 45 nM. Besides, the Jump latency time is given as 112.9 s with Mus musculus [5], 166.4 s in the assay on Mus musculus [2] and 119 s in the assay with Mus musculus [3].
With `NC(CS)CC1CCCCC1` (centres undefined), the IC50 against Aminopeptidase N [6] stood at 45 nM.
On to `NC(Cc1ccccc1)CP(=O)(O)O` (centres undefined), for which the half-inhibitory concentration (IC50) on Aminopeptidase N [1] was found to be 500000 nM.
In turn, `NC(CC(=O)O)Cc1ccccc1` (centres undefined) yielded an IC50 on Aminopeptidase N [6] of 800000 nM.
Broadly, the ED50 is the midpoint of the dose-response relation. High values mean a need for a large dose, low ones an effect at a small dose. Turning to `NC(CS)Cc1ccccc1` (centres undefined), the Jump latency time in the assay with Mus musculus [7] was determined as 204.2 s; in the assay with Mus musculus [5] it was 90 s; with Mus musculus [9], 147.9 s. Moreover, the ED50 in the assay with Mus musculus [8] came out at 12 mg/kg.
